Measurements taken from ChEMBL document CHEMBL1955770, “Inhibition of S/G2 phase CDK4 reduces mitotic fidelity” (J Biol Chem, 2006).
Activity calls are given as the source filed them. The rule behind the calls is not given here.

Tests used:
[1] = biological target: Hepatocyte growth factor receptor (Homo sapiens, UniProt P08581); test: Inhibition of c-Met using fluorescent substrate by IMAP assay
Method in brief: (§1)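 Run in-house using IMAP: phosphorylated fluorescent peptide substrate binds preferentially to immobilized metal beads, which quantifies kinase activity. ATP at 3× the Km of each enzyme.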

[2] = Inhibition of JNK using fluorescent substrate by IMAP assay; method in brief: as §1
[3] = Cell cycle arrest in Rb-competent human SK-MEL-13 cells assessed as accumulation at G1 phase at 2 uM after 24 hrs by FACS analysis; format: functional
Method in brief: (§2)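 Ethanol-fixed cells stained with propidium iodide/RNase A, DNA content read by FACS, phase and sub-diploid fractions calculated with ModFit.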

[4] = Cell cycle arrest in Rb-competent human SK-MEL-13 cells assessed as accumulation at S phase at 2 uM after 24 hrs by FACS analysis; format: functional; method in brief: as §2
[5] = biological target: Cyclin-dependent kinase 4 (Homo sapiens) (UniProt P11802); test: Inhibition of CDK4-mediated Rb phosphorylation at ser 795 in human HCT116 cells at 3 times IC90 after 4 hrs by immunoblot analysis; format: cell-based; settings: HCT-116
Method in brief: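 Asynchronous HCT-116 cells (DMEM, 3 mM HEPES, 10% serum, 37 °C, 5% CO₂) were given increasing inhibitor doses for 4 or 24 h. Lysis in NETN with phosphatase and protease inhibitors, then SDS-PAGE, nitrocellulose transfer and immunoblot for phospho-Rb (Ser-795) with HRP secondary and chemiluminescence.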

[6] = system: HeLa; test: Cell cycle arrest in human HeLa cells assessed as accumulation at G1 phase at 2 uM treated 2 hr and measured 8 hr post double thymidine-synchrony release using propidium iodide staining by FACS analysis (reference value: 6 %); format: functional
[7] = system: HeLa; test: Cell cycle arrest in human HeLa cells assessed as accumulation at G1 phase at 2 uM treated 2 hr and measured 10 hr post double thymidine-synchrony release using propidium iodide staining by FACS analysis (reference value: 68 %); format: functional
[8] = system: HeLa; test: Cell cycle arrest in human HeLa cells assessed as accumulation at S phase at 2 uM treated 2 hr and measured 10 hr post double thymidine-synchrony release using propidium iodide staining by FACS analysis (reference value: 1 %); format: functional
Method in brief: (§3)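 Cells harvested at set times post-release, fixed in 70% ethanol, stained with 5 μg/ml propidium iodide plus 0.5 mg/ml RNase A, and analysed by flow cytometry. Cell-cycle phase fractions calculated by ModFit.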

[9] = system: HeLa; test: Cell cycle arrest in human HeLa cells assessed as accumulation at G2/M phase at 2 uM treated 2 hr and measured 12 hr post double thymidine-synchrony release using propidium iodide staining by FACS analysis (reference value: 17 %); format: functional; method in brief: as §3
[10] = Cell cycle arrest in human SK-MEL-13 cells assessed as accumulation at G1 phase at 2 uM treated 1 hr and measured 8 hr post double hydroxyurea-synchrony release using propidium iodide staining by FACS analysis (reference value: 10 %); format: functional, cell-based
Method in brief: (§4)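 SK-Mel-13 cells synchronized with 2 mM hydroxyurea, then treated with 2 μM CDK4 inhibitor or left untreated 1 h after release. Harvested at indicated times post-release, ethanol-fixed, propidium iodide/RNase stained, and DNA content read by FACS. Proportions of G1, S and G2/M cells derived with ModFit.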

[11] = Cell cycle arrest in human SK-MEL-13 cells assessed as accumulation at S phase at 2 uM treated 1 hr and measured 8 hr post double hydroxyurea-synchrony release using propidium iodide staining by FACS analysis (reference value: 74 %); format: functional, cell-based; method in brief: as §4
[12] = Cell cycle arrest in human SK-MEL-13 cells assessed as accumulation at G2/M phase at 2 uM treated 1 hr and measured 12 hr post double hydroxyurea-synchrony release using propidium iodide staining by FACS analysis (reference value: 50 %); format: functional, cell-based; method in brief: as §4
[13] = system: HeLa; test: Cell cycle arrest at G2 phase in human HeLa cells assessed as delay in phosphotyrosine 15 CDK2 accumulation at 2 uM treated at early S phase measured after 6-14 hr post thymidine-synchrony release by immunoblot method; format: functional, cell-based
Method in brief: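 HeLa cells synchronized by double thymidine block and released, treated with 2 μM inhibitor in early S phase, or left untreated. Harvested at set times after release, lysed in NETN with phosphatase and protease inhibitors, run on SDS-PAGE and immunoblotted for cyclin B1 and phosphotyrosine 15 CDK1/2, with cyclin D3 as loading control. Detection by HRP secondary and ECL.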

[14] = system: HeLa; test: Cell cycle arrest at G2 phase in human HeLa cells assessed as effect on cyclin A accumulation at 2 uM treated at early S phase measured after 6-14 hr post thymidine-synchrony release by immunoblot method; format: functional, cell-based
[15] = system: HeLa; test: Cell cycle arrest at G2 phase in human HeLa cells at 2 uM treated 8 hr and measured 12 hr post-synchrony release using Propidium iodide staining by FACS analysis; format: functional, cell-based
[16] = system: SW480; test: Toxicity in human SW480 cells at IC50 after 3 days by MTT assay; format: cell-based; settings: sw480, 72 h
[17] = system: MDA-MB-435; test: Toxicity in human MDA-MB-435 cells at IC50 after 3 days by MTT assay; format: cell-based; settings: mda-mb-435, 72 h
[18] = system: HeLa; test: Cell cycle arrest in synchronized human HeLa cells assessed as delay in mitotic entry at 2 uM by time-lapse microscopy (reference value: 8-9 hrs); format: functional
[19] = system: HeLa; test: Cell cycle arrest in synchronized human HeLa cells assessed as re-joining to form single binuclear cells at 2 uM by time-lapse microscopy; format: functional, cell-based
[20] = system: HeLa; test: Cell cycle arrest in human HeLa cells transfected with cyclin D3 siRNA at 2 uM measured after 8 to 20 hr post hydroxyurea-synchrony release by time-lapse microscopy; format: functional, cell-based
Method in brief: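 HeLa cells transfected with 20 nM cyclin D3 siRNA number 1 or scrambled siRNA, then synchronized by overnight 2 mM hydroxyurea block and released. Treated with CDK4 inhibitor, siRNA, or both; entry into mitosis followed by time-lapse microscopy.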

[21] = system: HeLa; test: Induction of abberent mitosis in human HeLa cells assessed as lagging chromosomes at astral side of spindle microtubules at 2 uM treated 1 hr and measured 12 hr post thymidine-synchrony release by fluorescence microscopy; format: functional, cell-based
[22] = system: HeLa; test: Induction of abberent mitosis in human HeLa cells expressing GFP-H2B assessed as lagging chromosomes at astral side of spindle microtubules at 2 uM treated 1 hr and measured 12 hr post-thymidine release by time-lapse microscopy; format: functional, cell-based
[23] = system: HeLa; test: Decrease in borealin protein expression in human HeLa cells at 2 uM measured 14 hr post thymidine-synchrony release by immunoblot analysis; format: functional, cell-based
Method in brief: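 Synchronized HeLa cells given 2 μM CDK4 inhibitor in early S phase and harvested at set times post-release. Lysed in supplemented NETN buffer on ice for 20 min. Lysates run on SDS-PAGE and immunoblotted for survivin, borealin and other chromosomal passenger proteins, with ECL detection. Cyclin D3 served as loading control.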

[24] = system: HeLa; test: Cell cycle arrest in human HeLa cells assessed as accumulation at G1 phase at 2 uM treated 4 hr and measured 10 hr post double thymidine-synchrony release using propidium iodide staining by FACS analysis (reference value: 68 %); format: functional
[25] = system: HeLa; test: Induction of abberent mitosis in human HeLa cells assessed as lagging chromosomes at 2 uM treated 1 hr and measured 12 hr post thymidine-synchrony release by fluorescence microscopy

Chain of Cyclin-dependent kinase 4 (Homo sapiens) (P11802 whole entry): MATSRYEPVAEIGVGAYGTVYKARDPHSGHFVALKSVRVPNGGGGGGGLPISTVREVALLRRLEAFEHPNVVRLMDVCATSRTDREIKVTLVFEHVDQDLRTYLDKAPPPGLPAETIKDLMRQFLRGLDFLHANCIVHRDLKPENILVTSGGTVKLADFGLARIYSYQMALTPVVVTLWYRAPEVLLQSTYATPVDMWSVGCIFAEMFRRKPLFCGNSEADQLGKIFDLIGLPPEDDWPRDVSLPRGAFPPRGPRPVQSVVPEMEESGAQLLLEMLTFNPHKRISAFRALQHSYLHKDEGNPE
Chain of Hepatocyte growth factor receptor (P08581 whole entry): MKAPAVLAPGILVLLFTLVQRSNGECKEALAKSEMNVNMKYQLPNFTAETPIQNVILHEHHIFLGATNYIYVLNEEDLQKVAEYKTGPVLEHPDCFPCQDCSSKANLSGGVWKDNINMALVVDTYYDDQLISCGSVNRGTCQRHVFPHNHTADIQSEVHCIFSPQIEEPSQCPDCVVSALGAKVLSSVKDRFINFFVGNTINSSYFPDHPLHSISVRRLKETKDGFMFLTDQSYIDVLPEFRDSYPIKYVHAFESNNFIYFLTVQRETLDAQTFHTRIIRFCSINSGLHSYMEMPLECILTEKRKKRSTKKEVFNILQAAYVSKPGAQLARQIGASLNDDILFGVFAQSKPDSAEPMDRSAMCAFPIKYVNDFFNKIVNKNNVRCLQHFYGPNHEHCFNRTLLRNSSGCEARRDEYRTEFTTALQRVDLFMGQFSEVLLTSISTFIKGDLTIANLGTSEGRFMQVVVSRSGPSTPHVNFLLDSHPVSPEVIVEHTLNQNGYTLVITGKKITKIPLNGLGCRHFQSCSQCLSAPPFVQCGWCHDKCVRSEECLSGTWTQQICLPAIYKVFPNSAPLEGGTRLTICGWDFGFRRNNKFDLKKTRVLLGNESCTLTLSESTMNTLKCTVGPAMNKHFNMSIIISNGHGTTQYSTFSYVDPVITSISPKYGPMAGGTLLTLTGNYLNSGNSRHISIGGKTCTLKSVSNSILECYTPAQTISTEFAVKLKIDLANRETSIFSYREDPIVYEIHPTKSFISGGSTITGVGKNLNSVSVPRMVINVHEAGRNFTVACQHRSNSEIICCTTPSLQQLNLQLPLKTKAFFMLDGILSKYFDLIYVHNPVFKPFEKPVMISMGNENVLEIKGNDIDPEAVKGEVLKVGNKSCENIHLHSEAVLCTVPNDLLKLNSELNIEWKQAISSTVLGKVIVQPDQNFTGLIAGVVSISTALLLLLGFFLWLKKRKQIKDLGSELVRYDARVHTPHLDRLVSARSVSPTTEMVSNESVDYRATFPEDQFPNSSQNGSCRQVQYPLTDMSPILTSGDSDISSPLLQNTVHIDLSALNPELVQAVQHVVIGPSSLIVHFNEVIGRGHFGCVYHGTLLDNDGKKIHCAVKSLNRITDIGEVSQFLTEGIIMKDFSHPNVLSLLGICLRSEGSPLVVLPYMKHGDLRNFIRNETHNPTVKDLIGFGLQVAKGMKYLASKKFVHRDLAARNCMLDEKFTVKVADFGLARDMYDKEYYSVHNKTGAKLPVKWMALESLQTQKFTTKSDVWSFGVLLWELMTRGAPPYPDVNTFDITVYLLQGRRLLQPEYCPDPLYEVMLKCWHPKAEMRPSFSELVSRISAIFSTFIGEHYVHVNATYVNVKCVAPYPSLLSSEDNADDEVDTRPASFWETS

Row | Compound | IC50 [1] [µM] | IC50 [2] [µM] | Activity [3] [%] | Activity [4] [%] | inhibition [5] | Activity [6] [%] | Activity [7] [%] | Activity [8] [%] | Activity [9] [%] | Activity [10] [%] | Activity [11] [%] | Activity [12] [%] | Activity [13] | Activity [14] | Activity [15] | Activity [16] | Activity [17] | Time [18] [h] | Activity [19] | Activity [20] | other results
1 | CN1CCN(c2ccc(Nc3nc(N)c(C(=O)c4ccc5c(c4)OCCO5)s3)cc2)CC1 | > 20 | > 50 | 65 | 7 | Active | 7 | 4 | 6 | 88 | 12 | 18 | 77 | Active | inactive | Active | Toxic | Toxic | 11 | Active | Active | Activity [21]: Active; Activity [22]: Active; Activity [23]: Active; Activity [24]: 12%; Activity [25]: 40%
2 | COc1cccc(C(=O)c2sc(Nc3ccc(N4CCN(C(C)C)CC4)cc3)nc2N)c1 | > 20 | > 50 | 65 | 7 | Active | 7 | 4 | 6 | 88 | 12 | 18 | 77 | Active | inactive | Active | Toxic | Toxic | 11 | Active | Active | Activity [21]: Active; Activity [22]: Active; Activity [23]: Active; Activity [24]: 12%; Activity [25]: 40%
